Measurements of several laboratories.
Lines come from different studies, so protocols differ.
Target: Vasopressin V1a receptor (AVPR1A, Homo sapiens, UniProt P37288)

SMILES	observed	method	tested at	quantity	result
COc1ccc(S(=O)(=O)N2CCCCC2)cc1C	ligand displacement	radioligand	10 µM	inhibition	< 30%
Clc1ccc2c(C3CCN(CCc4c[nH]c5ccccc45)CC3)c[nH]c2c1	ligand displacement	radioligand	10 µM	inhibition	2%
C[C@H](C(=O)N[C@H]1COc2ccccc2[C@@H]1S(C)(=O)=O)c1ccc(F)cc1	cell-free assay	–	10 µM	inhibition	-23%
CN(CCN1CCC(OC(=O)Nc2ccccc2-c2ccccc2)CC1)C(=O)c1ccc(CN2CCC(C(N)=O)CC2)cc1	ligand displacement	radioligand	1 µM	inhibition	5%
CCN(CC)CCCC[C@H](NC(=O)[C@H](CC(C)C)NC(=O)[C@H](C)NC(=O)[C@H](Cc1ccccc1)NC(=O)c1ccc(C(C)(C)C)cc1)C(=O)N[C@@H](CO)C(=O)OC	ligand displacement	radioligand	10 µM	remaining binding	14.6%
O=C(Nc1cccnn1)N1CCN([C@@H]2CCOc3cc(C(F)(F)F)ccc32)CC1	ligand displacement	–	20 µM	inhibition	5%
Nc1ncc(-c2nc(N3CCOCC3)nc(N3CCOCC3)n2)c(C(F)F)n1	cell-free assay	radioligand	10 µM	remaining signal	104%
c1ccc(C(NCCNC(c2ccccc2)c2ccccc2)c2ccccc2)cc1	cell-free assay	–	10 µM	inhibition	-1%
COCc1c(-c2cc3cc(C)cc(OC)c3s2)c2c(N)ncnn2c1CN1CCNC(=O)C1	ligand displacement	radioligand	10 µM	inhibition	-11%
